For series [1], the target named is T1, Mitogen-activated protein kinase kinase kinase 8 (Homo sapiens, UniProt P41279). The series is described as follows: Inhibition of human COT (66 to 395 residues) expressed in Sf21 cells using 5-Fluo-Ahx-AGAGSGQLIDSNleANSFVGTR-NH2 as substrate after 60 mins by caliper microfluidic mobility shift assay.
Series [2] deals with T1, Mitogen-activated protein kinase kinase kinase 8. Briefly: Inhibition of COT in LPS-stimulated human PBMC assessed as reduction in ERK1/2 phosphorylation incubated for 60 mins followed by LPS stimulation for 12 mins by flow cytometric analysis. The essentials: (§1)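 Primary human PBMCs were stimulated with LPS. Read-outs were pERK, TNFα release, or p65 phosphorylation, each reported as IC50.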

Series [3] shares this target. Briefly: Inhibition of COT in LPS-stimulated human PBMC assessed as reduction in TNFalpha release incubated for 1 hr followed by stimulation with LPS for 4 hrs by HTRF assay. In outline:
as §1
(In general: TR-FRET usually uses a lanthanide donor and a delayed reading to cut background.)

A short description of series [4]: Octanol-water partition coefficient, log P of the compound by shake-flask method. It counts as physicochemical.
Series [5] addresses T1, Mitogen-activated protein kinase kinase kinase 8. The series is described as follows: Inhibition of COT in LPS-stimulated human whole blood assessed as reduction in TNFalpha release incubated for 30 mins followed by stimulation with LPS for 3 hrs by HTRF assay. The class given is tissue-based. In outline:
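Human whole blood was stimulated with LPS, and TNFα release was measured as IC50.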

Series [6] in a line: Equilibrium solubility of the compound at pH 6.8 after 16 hrs by mass spectrometric analysis. It counts as physicochemical. The conditions noted are these: buffer.
Series [7] in a line: Equilibrium solubility of the compound at pH 4 after 16 hrs by mass spectrometric analysis. The class given is physicochemical. The note with it: buffer.
Series [8] is described as follows: Protein binding in human plasma at 5 uM after 4 hrs by rapid equilibrium dialysis method. It counts as ADME, cell-free. The conditions noted are these: read-out: PPB (converted). In general terms: In equilibrium dialysis only unbound substance equilibrates across the membrane.
Series [9] is described as follows: Equilibrium solubility of the compound at pH 1 after 16 hrs by mass spectrometric analysis. It counts as physicochemical. The note with it: buffer, pH 1, 16 h.
A short description of series [10]: Half life in wild type Sprague-Dawley rat liver microsomes at 5 uM preincubated for 3 mins followed by NADPH addition measured after 1 hr by HPLC/MS analysis. The class given is ADME. (Liver microsomes are vesicles of endoplasmic reticulum, rich in cytochrome P450 enzymes.)
Series [11] is described as follows: Clearance in wild type Sprague-Dawley rat at 1 mg/kg, iv or 3 mg/kg, po. The note with it: in vivo. The class given is ADME, organism-based. The essentials:
(§2)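 Pharmacokinetics in male Sprague–Dawley rats, n = 3 per group, after i.v. and p.o. dosing. AUC and Cmax are reported dose-normalized.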

Series [12] is described as follows: Clearance in beagle dog at 0.1 mg/kg, iv or 0.3 mg/kg, po fasted 12 hrs prior to compound administration via cassette dosing and fed 2 hrs post dose. It counts as ADME, organism-based, Canis lupus familiaris. The conditions noted are these: in vivo. The essentials: (§3)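 Pharmacokinetics in Beagle dogs, n = 3 per group, after i.v. and p.o. dosing. AUC and Cmax are reported dose-normalized.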

A short description of series [13]: Terminal elimination half life in wild type Sprague-Dawley rat at 1 mg/kg, iv or 3 mg/kg, po. The class given is ADME, organism-based. The conditions noted are these: in vivo, read-out: beta t1/2 (converted). The essentials:
(§4)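 Male wild-type Sprague–Dawley rats, n = 3 per group, housed under Swiss animal-welfare conditions (12 h light/dark, 22−24 °C). Each group received separate i.v. and oral doses, with plasma profiles used for PK parameters.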

Series [14] in a line: Terminal elimination half life in beagle dog at 0.1 mg/kg, iv or 0.3 mg/kg, po fasted 12 hrs prior to compound administration via cassette dosing and fed 2 hrs post dose. The class given is ADME, organism-based, Canis lupus familiaris. The note with it: in vivo, read-out: beta t1/2 (converted). The essentials:
(§5)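 Beagle dogs, n = 3 per group, dosed i.v. and orally. PK parameters were derived from blood/plasma profiles, with exposure values dose-normalized.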

The nature of series [15]: Mean residence time in wild type Sprague-Dawley rat at 1 mg/kg, iv or 3 mg/kg, po. The class given is ADME, organism-based. The note with it: in vivo. In outline:
as §2

The nature of series [16]: Mean residence time in beagle dog at 0.1 mg/kg, iv or 0.3 mg/kg, po fasted 12 hrs prior to compound administration via cassette dosing and fed 2 hrs post dose. The class given is ADME, organism-based, Canis lupus familiaris. The conditions noted are these: in vivo. In outline:
as §3

Series [17] in a line: Dose normalized AUC in wild type Sprague-Dawley rat at 1 mg/kg, iv. It counts as ADME, organism-based. The note with it: in vivo. The essentials:
as §2

Series [18] can be described thus: Dose normalized AUC in beagle dog at 0.1 mg/kg, iv fasted 12 hrs prior to compound administration via cassette dosing and fed 2 hrs post dose. The note with it: in vivo. The class given is ADME, organism-based, Canis lupus familiaris. In outline:
as §3

Series [19] can be described thus: Dose normalized AUC in wild type Sprague-Dawley rat at 3 mg/kg, po. The note with it: in vivo. It counts as ADME, organism-based. In outline:
as §2

A short description of series [20]: Dose normalized AUC in beagle dog at 0.3 mg/kg, po fasted 12 hrs prior to compound administration via cassette dosing and fed 2 hrs post dose. It counts as ADME, organism-based, Canis lupus familiaris. The conditions noted are these: in vivo. The essentials:
as §3

Series [21] in a line: Dose normalized Cmax in wild type Sprague-Dawley rat at 1 mg/kg, iv or 3 mg/kg, po. It counts as ADME, organism-based. The note with it: in vivo. The essentials:
as §2

Series [22] can be described thus: Dose normalized Cmax in beagle dog at 0.1 mg/kg, iv or 0.3 mg/kg, po fasted 12 hrs prior to compound administration via cassette dosing and fed 2 hrs post dose. It counts as ADME, organism-based, Canis lupus familiaris. The conditions noted are these: in vivo. In outline:
as §3

The nature of series [23]: Tmax in wild type Sprague-Dawley rat at 1 mg/kg, iv or 3 mg/kg, po. It counts as ADME, organism-based. The note with it: in vivo. In outline: as §4
Series [24] in a line: Oral bioavailability in wild type Sprague-Dawley rat at 3 mg/kg. It counts as ADME, organism-based. The conditions noted are these: in vivo. In outline: as §4
A short description of series [25]: Oral bioavailability in beagle dog at 0.3 mg/kg fasted 12 hrs prior to compound administration via cassette dosing and fed 2 hrs post dose. The class given is ADME, organism-based, Canis lupus familiaris. The conditions noted are these: in vivo. The essentials:
as §5

A short description of series [26]: Antiinflammatory activity in human PBMC assessed as inhibition of uric acid induced-IL-1beta formation stimulated with MSU crystals after 3 hrs in presence of ATP. The class given is functional, cell-based.
The nature of series [27]: Metabolic stability in bile-duct cannulated Sprague-Dawley rat assessed as parent compound remaining in liver at 3 mg/kg, iv measured over 8 hrs post dose. It counts as ADME, organism-based. The conditions noted are these: read-out: Stability. The essentials: (§6)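 Bile-duct cannulated rats dosed in vivo. Parent and metabolites in each matrix were expressed as relative peak areas of the drug-related components detected, at the stated sampling time or collection period post dose.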

Series [28] in a line: Metabolic stability in bile-duct cannulated Sprague-Dawley rat assessed as parent compound remaining in kidney at 3 mg/kg, iv measured over 8 hrs post dose. The class given is ADME, organism-based. The conditions noted are these: read-out: Stability. The essentials:
as §6

The nature of series [29]: Half life in beagle dog liver microsomes at 5 uM preincubated for 3 mins followed by NADPH addition measured after 1 hr by HPLC/MS analysis. It counts as ADME, Canis lupus familiaris.
The subject of a further series is Canis familiaris. The series is described as follows: Antiinflammatory activity in MSU-induced beagle dog acute synovitis model assessed as prevention of inflammation-driven lameness at 15 mg/kg, administered once a week 3 hrs post MSU injection measured after 6 hrs post last dose. It counts as functional, organism-based. The note with it: Canis lupus familiaris. The essentials:
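Lameness was induced in dogs by uric acid injection into the joint. Treatment was vehicle, test article at 5 or 15 mg/kg, or meloxicam 0.2 mg/kg. Vertical peak force of the affected limb was measured on a force plate while trotting. The read-out was the time after treatment for that force to recover to 60% of the value measured before lameness.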

Series [30] is described as follows: AUC (0 to 10.5 hrs) in MSU-induced beagle dog acute synovitis model at 15 mg/kg. The class given is ADME, organism-based, Canis lupus familiaris. Set-up: time < 10.5 hr, dose 15 mg/kg. The note with it: in vivo. In outline:
(§7)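 Dog uric acid-induced acute synovitis model. Groups were vehicle, the test article at 5 or 15 mg/kg, and meloxicam at 0.2 mg/kg as positive control. Exposure is reported as AUC over 0–10.5 h.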

Series [31] in a line: AUC (0 to 10.5 hrs) in MSU-induced beagle dog acute synovitis model at 5 mg/kg. The class given is ADME, organism-based, Canis lupus familiaris. Set-up: time < 10.5 hr, dose 5 mg/kg. The note with it: in vivo. The essentials: as §7
The nature of series [32]: Half life in beagle dog liver S9 fraction at 1 uM in absence of NADPH by HPLC/MS analysis.
A short description of series [33]: Half life in wild type Sprague-Dawley rat liver S9 fraction at 1 uM in absence of NADPH by HPLC/MS analysis.

Each structure is given as a SMILES string. In brackets after ≈: the same amount, converted by molar mass. Activity calls are given as the source filed them. The rule behind the calls is not given here.

T1 sequence (P41279 whole entry, the tested form may be a part): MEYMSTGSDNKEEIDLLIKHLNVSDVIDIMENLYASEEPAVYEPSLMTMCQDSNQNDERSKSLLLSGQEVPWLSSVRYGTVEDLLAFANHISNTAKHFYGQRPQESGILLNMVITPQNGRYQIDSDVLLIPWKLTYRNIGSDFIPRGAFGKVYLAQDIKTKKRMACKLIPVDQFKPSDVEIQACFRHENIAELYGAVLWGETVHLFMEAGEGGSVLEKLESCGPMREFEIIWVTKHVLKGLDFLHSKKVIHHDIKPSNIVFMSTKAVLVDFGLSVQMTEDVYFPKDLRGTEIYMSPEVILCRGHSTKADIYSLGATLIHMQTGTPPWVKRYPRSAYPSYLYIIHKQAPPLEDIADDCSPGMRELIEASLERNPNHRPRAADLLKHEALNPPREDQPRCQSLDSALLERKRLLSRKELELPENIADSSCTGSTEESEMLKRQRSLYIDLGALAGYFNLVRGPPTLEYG

Broadly, the IC50 is the concentration that gives 50% inhibition. As a reminder, the logP is the decadic logarithm of the partition coefficient of the neutral form, usually between octanol and water. Read a low logP as a more hydrophilic compound. What is called thermodynamic solubility is solubility found after equilibrating the solid with the medium. For `c1ccc(-c2cc3c(cn2)ncc2ncn(-c4ccc5nc(NCCN6CCOCC6)sc5c4)c23)cc1`, the half-maximal inhibitory concentration (IC50) in series [1] was 16 nM; in series [2] it was 280 nM; in [3] it was 270 nM; in series [5], 2500 nM. The log partition coefficient (logP) in series [4] was determined as 4.6. Moreover, the thermodynamic solubility at 16 h in series [6] is under 4 µM; in series [7], over 1000 µM. The fraction unbound at 4 h, 5 µM in [8] is under 0.01. Further, the solubility result in series [9] is recorded as “Soluble”.
The term MRT denotes the average time that molecules of a dose stay in the body. Broadly, the Tmax is the time from dosing to the highest level. As a reminder, the bioavailability is the share of a dose that reaches the circulation, judged against a reference dose that is usually intravenous. Low values mean poor availability, high ones good availability. `CC(CN1CCOCC1)Nc1ccc2cc(-n3cnc4cnc5cnc(-c6ccncc6)cc5c43)ccc2n1` (racemic): the IC50 in series [1] was 6 nM; in series [2] it was 60 nM; in series [3], 60 nM; in series [5] it was 200 nM; in series [26], 200 nM. This molecule came in with a logP in series [4] of 3.3. For the same molecule, the thermodynamic solubility at 16 h in [6] is 136 µM (≈ 70.3 µg/mL); in [7], over 1000 µM. Besides, the fraction unbound at 4 h, 5 µM in series [8] was 0.03. The values for the half-life at 5 µM in series [10] and in series [29] were 3 min and 0.167 h, respectively. For the same molecule, the values for the clearance in series [11] and in series [12] were 277 mL/min/kg and 25 mL/min/kg, respectively. Moreover, the figures for the half-life in [13] and in [14] were 2.1 h and 3.2 h, respectively. Further, the MRT in series [15] was found to be 1.2 h; in [16] it was 2.4 h. In addition, the AUC/dose in series [17] is 119 nmol·h; in [18] it was 1570 nmol·h; in series [19], 31 nmol·h; in series [20], 957 nmol·h. The figures for the Cmax/dose in [21] and in series [22] were 12 nM and 61 nM, respectively. The time to peak (Tmax) in [23] came to 0.3 h. The bioavailability in series [24] was 26%; in [25], 61%. Besides, the figures for the remaining at 8 h in series [27] and in [28] were 28% and 22%, respectively. Also, in the series on Canis familiaris, the outcome was Active. Besides, the AUC came to 4575 nmol·h in series [30] and 2057 nmol·h in series [31]. Moreover, the half-life at 1 µM in series [32] is over 2 h; in [33] it was under 5 min.

The values above are taken from ChEMBL document CHEMBL3853320, “Discovery of Imidazoquinolines as a Novel Class of Potent, Selective, and in Vivo Efficacious Cancer Osaka Thyroid (COT) Kinase Inhibitors” (J Med Chem, 2016).
